Columns and labels:
[1] = K+ / Na+ ratio in HF(Human foreskin fibroblasts) cells; assay type: functional
[2] = tested on: HFF; assay: Effect of compound on Na+ ion content of HFF (Human foreskin fibroblasts) Cells at 125 ng/mL; assay type: functional
[3] = tested on: HFF; assay: Effect of compound on K+ ion content of HFF (Human foreskin fibroblasts) Cells at 125 ng/mL; assay type: functional
[4] = tested on: HFF; assay: Effect of compound on K+ ion content of HFF (Human foreskin fibroblasts) Cells at 4.8 ug/mL; assay type: functional
[5] = tested on: HFF; assay: Effect of compound on Na+ ion content of HFF Cells at 4.8 ug/mL; assay type: functional, Homo sapiens
[6] = tested on: HFF; assay: Effect of compound on K+ ion content of HFF (Human foreskin fibroblasts) Cells at 31 ng/mL; assay type: functional
How it was run: (§1)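 Human foreskin fibroblasts were grown in 6 cm dishes in DMEM with 10% FBS and antibiotics at 37 °C in CO2/air, pH 7.2-7.4, at 5 × 10⁵ to 2 × 10⁶ cells/dish. Medium was swapped for serum-free test solution by four rinses. Incubation was 45 min, or 30 min in expt III, at 37 °C. Dishes were washed six times with iced MgCl2 or MgSO4. Read-out was K⁺ or Na⁺ per dish (10⁸ × mol), mean of duplicate dishes.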

[7] = tested on: HFF; assay: Effect of compound on K+ ion content of HFF (Human foreskin fibroblasts) Cells at 62.5 ng/mL; assay type: functional; how it was run: as §1
[8] = tested on: HFF; assay: Effect of compound on K+ ion content of HFF (Human foreskin fibroblasts) Cells at 15.6 ng/mL; assay type: functional; how it was run: as §1
[9] = tested on: HFF; assay: Effect of compound on Na+ ion content of HFF (Human foreskin fibroblasts) Cells at 15.6 ng/mL; assay type: functional; how it was run: as §1
[10] = tested on: HFF; assay: Effect of compound on Na+ ion content of HFF (Human foreskin fibroblasts) Cells at 31 ng/mL; assay type: functional; how it was run: as §1
[11] = tested on: HFF; assay: Effect of compound on Na+ ion content of HFF (Human foreskin fibroblasts) Cells at 62.5 ng/mL; assay type: functional; how it was run: as §1
[12] = tested on: HFF; assay: Effect of compound on K+ ion content of HFF (Human foreskin fibroblasts) Cells at 3 ug/mL; assay type: functional
[13] = tested on: HFF; assay: Effect of compound on Na+ ion content of HFF (Human foreskin fibroblasts) Cells at 3 ug/mL; assay type: functional
[14] = tested on: HFF; assay: Effect of compound on K+ ion content of HFF (Human foreskin fibroblasts) Cells at 30 ng/mL; assay type: functional; how it was run: as §1
[15] = tested on: HFF; assay: Effect of compound on Na+ ion content of HFF (Human foreskin fibroblasts) Cells at 30 ng/mL; assay type: functional; how it was run: as §1
[16] = tested on: HFF; assay: Effect of compound on Na+ ion content of HFF (Human foreskin fibroblasts) Cells at 10 ng/mL; assay type: functional; how it was run: as §1
[17] = K+ / Na+ ratio in HF(Human foreskin fibroblasts) cells at 100 ng/mL; assay type: functional
How it was run: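 HF cells were in 6 cm dishes at 5 × 10⁵ to 2 × 10⁶ cells/dish. Growth medium was replaced with serum-free test solution by four rapid rinses. Incubation was 45 min at 37 °C in CO2/air. Dishes were rinsed six times with iced 0.1 M MgCl2 and intracellular K⁺ and Na⁺ were assayed. The K⁺/Na⁺ ratio is the mean of duplicate dishes.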

[18] = tested on: HFF; assay: Effect of compound on K+ ion content of HFF (Human foreskin fibroblasts) Cells at 10 ng/mL; assay type: functional; how it was run: as §1
[19] = tested on: HFF; assay: Effect of compound on K+ ion content of HFF (Human foreskin fibroblasts) Cells at 100 ng/mL; assay type: functional; how it was run: as §1
[20] = tested on: HFF; assay: Effect of compound on Na+ ion content of HFF (Human foreskin fibroblasts) Cells at 0.03 ug/mL; assay type: functional; how it was run: as §1
[21] = tested on: HFF; assay: Effect of compound on Na+ ion content of HFF (Human foreskin fibroblasts) Cells at 4.8 ug/mL; assay type: functional; how it was run: as §1
[22] = tested on: HFF; assay: Effect of compound on K+ ion content of HFF (Human foreskin fibroblasts) Cells at 0.1 ug/mL; assay type: functional; how it was run: as §1
[23] = tested on: HFF; assay: Effect of compound on Na+ ion content of HFF (Human foreskin fibroblasts) Cells at 0.3 ug/mL; assay type: functional; how it was run: as §1
[24] = tested on: HFF; assay: Effect of compound on K+ ion content of HFF (Human foreskin fibroblasts) Cells at 0.03 ug/mL; assay type: functional; how it was run: as §1
[25] = tested on: HFF; assay: Effect of compound on K+ ion content of HFF (Human foreskin fibroblasts) Cells at 0.3 ug/mL; assay type: functional; how it was run: as §1
[26] = tested on: HFF; assay: Effect of compound on Na+ ion content of HFF (Human foreskin fibroblasts) Cells at 0.1 ug/mL; assay type: functional; how it was run: as §1
[27] = tested on: HFF; assay: Effect of compound on Na+ ion content of HFF (Human foreskin fibroblasts) Cells at 2.4 ug/mL; assay type: functional; how it was run: as §1
[28] = tested on: HFF; assay: Effect of compound on K+ ion content of HFF (Human foreskin fibroblasts) Cells at 4.8 ug/mL (Expt II); assay type: functional; how it was run: as §1
[29] = tested on: HFF; assay: Effect of compound on Na+ ion content of HFF (Human foreskin fibroblasts) Cells at 4.8 ug/mL (Expt II); assay type: functional; how it was run: as §1
[30] = tested on: HFF; assay: Effect of compound on K+ ion content of HFF (Human foreskin fibroblasts) Cells at 4.8 ug/mL (Expt III); assay type: functional; how it was run: as §1
[31] = tested on: HFF; assay: Effect of compound on K+ ion content of HFF (Human foreskin fibroblasts) Cells at 2.4 ug/mL; assay type: functional; how it was run: as §1
[32] = tested on: HFF; assay: Effect of compound on Na+ ion content of HFF (Human foreskin fibroblasts) Cells at 4.8 ug/mL (Expt III); assay type: functional; how it was run: as §1

With `COc1ccc(CCN(C)CCCC(C#N)(c2ccc(OC)c(OC)c2)C(C)C)cc1OC.Oc1ccc(C2(c3ccc(O)cc3)c3ccccc3-c3cc(O)ccc32)cc1` (centres undefined) the K+/Na+ ratio [1] was 1.3, the “Na+ ion content” value [2] was 1600000000 and the “K+ Ion content” value [3] was 2000000000.
With `COc1ccc(CCN(C)CCCC(C#N)(c2ccc(OC)c(OC)c2)C(C)C)cc1OC.Oc1ccc(C2(c3ccc(O)cc3)c3ccccc3Oc3ccccc32)cc1` (centres undefined) the K+ Ion content [4] was 370 nmol/dish, the K+/Na+ ratio [1] was 3.4 and the “Na+ ion content” value [5] was 1100000000.
With `C=C[C@H]1CN2CC[C@H]1C[C@H]2[C@H](O)c1ccnc2ccc(OC)cc12.Oc1ccc(C2(c3ccc(O)cc3)c3ccccc3-c3cc(O)ccc32)cc1` the K+/Na+ ratio [1] was 0.91, the “Na+ ion content” value [2] was 2200000000 and the “K+ Ion content” value [3] was 2000000000.
For `Oc1ccc(C2(c3ccc(O)cc3)c3ccccc3-c3cc(O)ccc32)cc1`, the K+ Ion content [6] was 270 nmol/dish, the K+ Ion content [7] was 100 nmol/dish and the K+ Ion content [8] was 3e+09. The “Na+ ion content” value [2] was 3800000000, the “Na+ ion content” value [9] was 800000000 and the “Na+ ion content” value [10] was 1200000000. For the same molecule, the Na+ ion content [11] was 290 nmol/dish and the “K+ Ion content” value [3] was 520000000.
For `COc1ccc(CCN(C)CCCC(C#N)(c2ccc(OC)c(OC)c2)C(C)C)cc1OC.Oc1ccc(C2(c3ccc(O)cc3)c3ccccc3-c3ccc(O)cc32)cc1` (centres undefined), the K+/Na+ ratio [1] was 0.71, the K+ Ion content [12] was 150 nmol/dish and the “Na+ ion content” value [13] was 2100000000.
For `Oc1ccc(C2(c3ccc(O)cc3)c3ccccc3-c3c(O)cccc32)cc1`, the K+ Ion content [14] was 240 nmol/dish, the Na+ ion content [15] was 110 nmol/dish and the “Na+ ion content” value [16] was 710000000. It also gave a K+/Na+ ratio [17] of 0.29, a K+ Ion content [18] of 300 nmol/dish and a K+ Ion content [19] of 67 nmol/dish. The Na+ ion content [20] was 1.1e+09.
With `C=C[C@H]1CN2CC[C@H]1C[C@H]2[C@H](O)c1ccnc2ccc(OC)cc12.Oc1ccc(C2(c3ccc(O)cc3)c3ccccc3Oc3ccccc32)cc1` the K+ Ion content [4] was 270 nmol/dish, the K+/Na+ ratio [1] was 2.3 and the “Na+ ion content” value [21] was 1200000000.
With `Oc1ccc(C2(c3ccc(O)cc3)c3ccccc3-c3ccc(O)cc32)cc1` the “K+ Ion content” value [22] was 870000000, the K+ Ion content [12] was 55 nmol/dish and the “Na+ ion content” value [13] was 3900000000. For the same molecule, the “Na+ ion content” value [23] was 3500000000, the K+ Ion content [24] was 280 nmol/dish and the K+ Ion content [25] was 38 nmol/dish. The “Na+ ion content” value [20] was 350000000 and the “Na+ ion content” value [26] was 2400000000.
`Oc1ccc(C2(c3ccc(O)cc3)c3ccccc3Oc3ccccc32)cc1` showed a Na+ ion content [27] of 190 nmol/dish, a K+ Ion content [28] of 240 nmol/dish and a Na+ ion content [29] of 270 nmol/dish. The K+ Ion content [30] was 25 nmol/dish, the K+ Ion content [31] was 340 nmol/dish and the Na+ ion content [32] was 290 nmol/dish.
